# ChEMBL document CHEMBL4130515, “Identification of Privileged Antichlamydial Natural Products by a Ligand-Based Strategy” (J Nat Prod, 2017)
# Assays:
# [1] = system: HL; assay: (§1) Cytotoxicity against human HL cells assessed as cell viability at 50 uM after 72 hrs by resazurin dye based fluorescence assay relative to control; details: hl, 72 h, 50 µM
# How it was run: (§2)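 HL cells grown overnight to confluence, then exposed to compound at 50 μM for 72 h at 37 °C, four parallel replicates. Read-out after 2 h with 20 μM resazurin in PBS, fluorescence at 570/590 nm (ex/em). Viability % is relative to cells in 0.25% DMSO medium. Usnic acid 50 μM as positive control.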
# [2] = system: Chlamydia pneumoniae; assay: Antichlamydial activity against Chlamydia pneumoniae K7 infected in HL cells after 70 hrs by fluorescent microscopic analysis; assay type: functional, organism-based; details: K7, HL, 70 h
# How it was run: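 HL cells grown to confluence, infected with C. pneumoniae K7 at MOI 0.3 in medium with 1 μg/mL cycloheximide, centrifuged 500 rpm 1 h, then 37 °C 1 h. At 2 h, inoculum replaced by cycloheximide medium with compound at 12 concentrations from 1 nM to 100 μM. Incubated 70 h at 37 °C, stained, and inclusions counted by fluorescence microscopy. Three runs; IC50 from variable-slope sigmoidal fit. Azithromycin 20 nM as positive control.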
# [3] = as §1; details: HL cells, read-out: Activity; how it was run: as §2
# [4] = system: Chlamydia pneumoniae; assay: Antichlamydial activity against Chlamydia pneumoniae K7 infected in HL cells assessed as chlamydial inhibition at 50 uM after 70 hrs by fluorescent microscopic analysis; assay type: functional
# How it was run: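 Confluent HL cells infected with C. pneumoniae K7 at MOI 0.3 in medium with 1 μg/mL cycloheximide, centrifuged 500 rpm 1 h, then held at 37 °C for 1 h. At 2 h, compound added at 50 μM or DMSO vehicle. After 70 h at 37 °C, inclusions stained and counted in four fields per coverslip under a fluorescence microscope (20×). Inhibition % is relative to mean vehicle counts.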
SMILES,Activity [1],IC50 [2],"viability at 72 h, 50 µM [3]",inhibition at 50 µM [4]
O=c1cc(-c2ccccc2)oc2cc(O)cc(O)c12 [CHRYSIN],Toxic,,,
COc1ccc2ccc(=O)oc2c1CC=C(C)C [OSTHOLE],Toxic,,,
OC1c2ccccc2N=C2CCCN21 (stereo not given) [PEGANOLE],,35.1 µM,95.2%,66.2%
